This note sets out measurements from ChEMBL document CHEMBL1124064, “Synthesis and anticandidal properties of polyoxin L analogues containing alpha-amino fatty acids” (1988).

In experiment [1] the target is Chitin synthase 1 (Candida albicans) (UniProt P23316). Description: (§1) Concentration at which chitin synthetase is inhibited by 50%. An outline of the steps: (§2)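 Mixed membrane (particulate) fraction from C. albicans H-317 was the enzyme source. Chitin synthetase activity was measured with and without polyoxin compounds as incorporation of N-acetylglucosamine into chitin. ID50 is the concentration giving 50% inhibition.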

Experiment [2] has as its system Candida albicans. Description: Minimum inhibitory concentration against the growth of Candida albicans H-317 strain. It counts as functional. An outline of the steps:
(§3)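 Cells grown in yeast nitrogen base with ammonium sulfate (0.5%) as nitrogen source, 24-48 h at 37 °C. MIC is the lowest drug concentration producing 5% morphologically aberrant cells, scored by microscopy.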

Experiment [3] has as its system Candida albicans. Description: Minimum inhibitory concentration against the growth of Candida albicans 124 strain. Format: functional. Put shortly: as §3
Experiment [4] relates to Candida albicans. Nature of the experiment: Percent inhibition of transport of (Met)3 into Candida albicans H-317. Format: functional. Set-up: concentration or dose not given beside the values. An outline of the steps: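 H-317 cells grown in yeast nitrogen base with isoleucine (0.5%) as nitrogen source, washed, and prewarmed 10 min at 37 °C in 2% glucose. Cells were mixed with pH 3.5 citrate (10 mM)-KH2PO4 (10 mM) buffer containing labeled trimethionine (2.9×10^-5 M, 1 μCi/μmol). Analogue was added at 10-fold molar excess. Filtered samples were taken at 0, 1, 2, 3 and 4 min and counted by scintillation; rate was expressed as nmol/mg dry cells/min.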

Experiment [5] relates to Candida albicans. Nature of the experiment: Minimum inhibitory concentration against the growth of Candida albicans 124 NIK strain. Format: functional. Put shortly:
as §3

In experiment [6] the test system is Candida albicans. Description: Percent inhibition of transport of (Leu)2 into Candida albicans H-317. Format: functional. Set-up: concentration or dose not given beside the values. Put shortly:
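H-317 cells grown in yeast nitrogen base with isoleucine (0.5%) as nitrogen source, harvested at 8×10^6 cells/mL, and washed. Cells in 2% glucose were warmed 10 min at 37 °C, then mixed with pH 5.5 citrate (10 mM)-KH2PO4 (10 mM) buffer containing labeled dileucine (5.6×10^-5 M, 44 μCi/μmol). Analogue was present at 10-fold molar excess. Samples were filtered at 0-4 min and counted; uptake rate was expressed as nmol/mg dry weight/min.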

For experiment [7], the target named is Chitin synthase 1 (Candida albicans) (UniProt P23316). The description is as §1. It counts as functional. Put shortly:
as §2

In experiment [8] the test system is Candida albicans. Nature of the experiment: Compound was tested for hydrolysis by Candida albicans H-317 extract; (+) Indicates compound was hydrolyzed by C. albicans H-317 extract. Format: functional. Put shortly: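 Cell extract of C. albicans H-317 (100 μL at 200 μg protein/mL) incubated at 37 °C with polyoxin compound (100 μL of 1 μg/mL) plus 300 μL water. Hydrolysis monitored by reversed-phase HPLC, absorbance at 254 nm.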

Where [9] appears, read: Candida albicans, read-out: MIC.

Molecules are shown by their SMILES. Values after ≈ are worked out from the molar mass of the structure shown. Bounds are passed on as bounds.

Chain of Chitin synthase 1 (Candida albicans) (P23316 whole entry, looked up): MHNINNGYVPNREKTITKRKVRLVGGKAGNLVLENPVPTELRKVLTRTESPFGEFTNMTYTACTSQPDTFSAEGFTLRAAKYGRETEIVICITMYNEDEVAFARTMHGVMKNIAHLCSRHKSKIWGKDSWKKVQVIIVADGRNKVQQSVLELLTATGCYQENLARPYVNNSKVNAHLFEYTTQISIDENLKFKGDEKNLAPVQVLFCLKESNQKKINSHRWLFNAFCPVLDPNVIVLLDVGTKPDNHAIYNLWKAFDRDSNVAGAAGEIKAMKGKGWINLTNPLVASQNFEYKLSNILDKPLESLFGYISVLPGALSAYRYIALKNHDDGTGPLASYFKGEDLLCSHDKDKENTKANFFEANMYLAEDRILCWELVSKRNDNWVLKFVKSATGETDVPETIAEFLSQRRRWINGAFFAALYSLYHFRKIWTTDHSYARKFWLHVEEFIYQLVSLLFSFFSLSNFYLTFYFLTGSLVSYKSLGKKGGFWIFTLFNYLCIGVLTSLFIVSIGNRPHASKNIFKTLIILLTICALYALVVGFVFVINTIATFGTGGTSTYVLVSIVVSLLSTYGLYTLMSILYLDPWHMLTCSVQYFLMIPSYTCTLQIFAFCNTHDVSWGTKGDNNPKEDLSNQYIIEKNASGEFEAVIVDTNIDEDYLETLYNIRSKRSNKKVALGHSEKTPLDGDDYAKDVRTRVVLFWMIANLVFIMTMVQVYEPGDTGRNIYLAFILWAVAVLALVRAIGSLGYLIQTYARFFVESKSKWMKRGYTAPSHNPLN

In turn, `CCCCCCCCCCCCCCC(N)C(=O)NC(C(=O)O)[C@H]1O[C@@H](n2ccc(=O)[nH]c2=O)[C@H](O)[C@@H]1O` (stereo in doubt; 5a) [listing 1 of 2 here] displayed an ID50 in experiment [1] of over 100 µg/mL.
The term MIC denotes the smallest concentration in the dilution series that meets the test's criterion for growth inhibition. A word on the Inhibition: it is the percentage by which the read-out fell short of the control. In the case of `CCCCCCC(N)C(=O)NC(C(=O)O)[C@H]1O[C@@H](n2ccc(=O)[nH]c2=O)[C@H](O)[C@@H]1O` (stereo in doubt; 3b) [listing 1 of 2 here], the MIC with Candida albicans [2], with Candida albicans [3] and in the experiment on Candida albicans [5] was over 320 µg/mL throughout. Further, the Inhibition with Candida albicans [4] came out at 10%; in the experiment with Candida albicans [6] it was 14%.
The molecule `CCCCCCCCCCCCCCC(N)C(=O)NC(C(=O)O)[C@H]1O[C@@H](n2ccc(=O)[nH]c2=O)[C@H](O)[C@@H]1O` (stereo in doubt; 5a) [listing 2 of 2 here] displayed an Inhibition with Candida albicans [6] of 56%.
`CCCCCCC(N)C(=O)NC(C(=O)O)[C@H]1O[C@@H](n2ccc(=O)[nH]c2=O)[C@H](O)[C@@H]1O` (stereo in doubt; 3b) [listing 2 of 2 here] returned an ID50 in experiment [1] of over 50 µg/mL.
As for `CCCCCCCCCCC(N)C(=O)NC(C(=O)O)[C@H]1O[C@@H](n2ccc(=O)[nH]c2=O)[C@H](O)[C@@H]1O` (stereo partly drawn), the MIC was 80 µg/mL (≈ 165 µM) with Candida albicans [2] (setting [9]), 40 µg/mL (≈ 82.6 µM) in the experiment with Candida albicans [3] (setting [9]) and 80 µg/mL (≈ 165 µM) in the experiment on Candida albicans [5] (setting [9]). The Inhibition in the experiment with Candida albicans [4] is 0%; with Candida albicans [6], 87%. In experiment [1], this molecule came in with an ID50 of 0.3 µg/mL (≈ 0.619 µM).
Consider `NC(=O)OCC(O)C(O)C(N)C(=O)NC(C(=O)O)[C@H]1O[C@@H](n2cc(C(=O)O)c(=O)[nH]c2=O)[C@H](O)[C@@H]1O` (stereo partly drawn), for which the MIC in the experiment with Candida albicans [2] (setting [9]) turned out to be 640 µg/mL (≈ 1230 µM); with Candida albicans [3] (setting [9]) it was 320 µg/mL (≈ 614 µM); in the experiment on Candida albicans [5] (setting [9]) it was 320 µg/mL (≈ 614 µM). Besides, the Inhibition is reported as 10% with Candida albicans [4] and 5% in the experiment with Candida albicans [6]. In experiment [1], this molecule displayed an ID50 of 2 µg/mL (≈ 3.84 µM).
With `CCCCCCC(N)C(=O)NC(C(=O)O)[C@H]1O[C@@H](n2ccc(=O)[nH]c2=O)[C@H](O)[C@@H]1O` (stereo in doubt; 3a) [listing 1 of 2 here], the MIC is 160 µg/mL (≈ 373 µM) in the experiment on Candida albicans [2] (setting [9]), 80 µg/mL (≈ 187 µM) against Candida albicans [3] and 640 µg/mL (≈ 1490 µM) in the experiment on Candida albicans [5] (setting [9]). Further, the Inhibition in the experiment with Candida albicans [4] is on record as 6%; with Candida albicans [6] it was 71%.
Take `NC(C(=O)O)[C@H]1O[C@@H](n2ccc(=O)[nH]c2=O)[C@H](O)[C@@H]1O` (stereo partly drawn): the MIC in the experiment with Candida albicans [2] (setting [9]), in the experiment on Candida albicans [3] (setting [9]) and with Candida albicans [5] (setting [9]) was over 640 µg/mL in each case. This molecule also yielded an ID50 in experiment [7] of over 100 µg/mL. In the experiment on Candida albicans [4], this molecule gave an Inhibition of 3%.
Turning to `CCCCCCCCCCCCCCC(N)C(=O)NC(C(=O)O)[C@H]1O[C@@H](n2ccc(=O)[nH]c2=O)[C@H](O)[C@@H]1O` (stereo in doubt; 5b) [listing 1 of 2 here], the ID50 in experiment [1] came out at 10 µg/mL (≈ 18.5 µM).
Regarding `CCCCCCCCCCCCCCC(N)C(=O)NC(C(=O)O)[C@H]1O[C@@H](n2ccc(=O)[nH]c2=O)[C@H](O)[C@@H]1O` (stereo in doubt; 5b) [listing 2 of 2 here], the MIC in the experiment on Candida albicans [2] (setting [9]), in the experiment with Candida albicans [3] (setting [9]) and in the experiment with Candida albicans [5] (setting [9]) was over 320 µg/mL each time. In addition, the Inhibition stood at 10% in the experiment on Candida albicans [4] and 83% in the experiment with Candida albicans [6].
Regarding `CCCCCCC(N)C(=O)NC(C(=O)O)[C@H]1O[C@@H](n2ccc(=O)[nH]c2=O)[C@H](O)[C@@H]1O` (stereo in doubt; 3a) [listing 2 of 2 here], the Hydrolysis entry in the experiment on Candida albicans [8] is “(+)”. In experiment [1], this molecule registered an ID50 of 2 µg/mL (≈ 4.67 µM).
